Experimental data: ChEMBL document CHEMBL3797091, “Part 2. Notch-sparing γ-secretase inhibitors: The study of novel γ-amino naphthyl alcohols” (Bioorg Med Chem Lett, 2016)
Converted amounts (≈) assume the structure as drawn. The source made the active and inactive calls. No cut-off for these calls is given here.

What was measured:
[1] = target: Gamma-secretase; test: Inhibition of gamma secretase (unknown origin)-mediated notch processing by cell based assay; parameters: species or system Homo sapiens
[2] = target: T1, Gamma-secretase (Homo sapiens) (UniProt Q96BI3+Q9NZ42+Q8WW43+P49768+Q92542+P49810); test: Inhibition of human gamma secretase mediated amyloid beta (1 to 40) production expressed in CHO cells at 50 uM using APP based Flag-C-100 as substrate after 4 hrs by ELISA; assay type: cell-based
Procedure, shortened: (§1)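 Enzyme: γ-secretase complex purified from CHO cells stably overexpressing all four human components. Substrate: recombinant APP-based C-100 FLAG. Reaction in 0.2% CHAPSO/HEPES, pH 7.5, at 37°C for 4 h, with compounds in DMSO (1% DMSO final). Stopped with 0.5% SDS. Aβ40 measured by commercial ELISA.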

[3] = target: T1, Gamma-secretase (Homo sapiens); test: Inhibition of human gamma secretase mediated amyloid beta (1 to 40) production expressed in CHO cells at 100 uM using APP based Flag-C-100 as substrate after 4 hrs by ELISA; assay type: cell-based; procedure, shortened: as §1
[4] = target: T1, Gamma-secretase (Homo sapiens); test: Inhibition of human gamma secretase mediated notch 1 processing by Western blot analysis; assay type: protein-complex assay
[5] = Solubility of compound in PBS buffer at pH 7.4; assay type: physicochemical
[6] = Lipophilicity, log D of the compound; assay type: physicochemical; conditions: octanol/water
[7] = Plasma protein binding in human; assay type: ADME, cell-free; conditions: read-out: PPB (converted)
[8] = Permeability of the compound across apical to basolateral side; assay type: ADME; conditions: not told; read-out: permeability
[9] = Metabolic stability in human liver microsomes assessed as parent compound remaining after 60 mins; assay type: ADME; conditions: read-out: Stability
[10] = Metabolic stability in rat liver microsomes assessed as parent compound remaining after 60 mins; assay type: ADME; conditions: read-out: Stability
[11] = target: T1, Gamma-secretase (Homo sapiens); test: Inhibition of human gamma secretase mediated amyloid beta 42 production expressed in CHO cells at 100 uM using APP based Flag-C-100 as substrate after 4 hrs by ELISA; assay type: cell-based
[12] = target: T1, Gamma-secretase (Homo sapiens); test: Inhibition of gamma secretase (unknown origin)-mediated amyloid beta (1 to 42) production at 30 uM by cell based assay
[13] = target: T1, Gamma-secretase (Homo sapiens); test: Inhibition of gamma secretase (unknown origin)-mediated amyloid beta (1 to 40) production at 100 uM by cell based assay
[14] = target: T1, Gamma-secretase (Homo sapiens); test: Inhibition of gamma secretase (unknown origin)-mediated amyloid beta (1 to 42) production at 100 uM by cell based assay

| Structure (SMILES) | inhibition [3] | inhibition [4] | other results |
| --- | --- | --- | --- |
| CCC(CC)N(Cc1ccc(C(=O)O)cc1)S(=O)(=O)c1ccc(Cl)cc1 |  |  | IC50 [1]: 10 µM |
| CCC(CC)(CN(Cc1ccccc1)C(C)C)C(=O)c1ccc2ccccc2c1 |  |  | inhibition [2]: 40% |
| CC(C)N(CCC(O)c1ccc2ccccc2c1)Cc1ccccc1 (racemic) | 81% | inactive | solubility [5]: 98 µM (≈ 32.7 µg/mL); logD [6]: 3.4; fraction unbound [7]: 0.1; Papp A→B [8]: 18.4 ×10⁻⁶ cm/s; remaining at 1 h [9]: 1%; remaining at 1 h [10]: 0%; inhibition [11]: 67%; IC50 [1]: > 100 µM; inhibition [12]: 45% |
| CCC(CC)(CN(Cc1ccccc1)C(C)C)C(O)c1ccc2ccccc2c1 (racemic) | 82% | inactive | inhibition [13]: 80%; inhibition [14]: 100%; IC50 [1]: > 75 µM |
| CC(C)(C)N(CCC(O)c1ccc2ccccc2c1)Cc1ccccc1 (racemic) | 0% |  |  |
| CC(C)CN(CCC(O)c1ccc2ccccc2c1)Cc1ccccc1 (racemic) | 0% |  |  |
| CC(C)N(CCC(O)c1cc(C(F)(F)F)cc(C(F)(F)F)c1)Cc1ccccc1 (racemic) | 15% | Active | inhibition [12]: 81% |
| CC(C)N(CCC(O)c1cc(F)cc(Cl)c1)Cc1ccccc1 (racemic) | 30% | Active |  |
| CC(C)N(CCC(O)c1cc2ccccc2o1)Cc1ccccc1 (racemic) | 0% |  |  |
| CC(C)N(CCC(O)c1ccc(C(C)(C)C)cc1)Cc1ccccc1 (racemic) | 72% | Active | inhibition [12]: 14% |
| CC(C)N(CCC(O)c1ccc(OC2CCCCO2)cc1)Cc1ccccc1 (racemic) | 0% |  |  |
| CC(C)N(CCC(O)c1ccc(OCc2ccccc2)cc1)Cc1ccccc1 (racemic) | 31% | inactive |  |
| CC(C)N(CCC(O)c1ccc(Oc2ccccc2)cc1)Cc1ccccc1 (racemic) | 24% | inactive |  |
| CC(C)N(CCC(O)c1ccc2c(c1)OCO2)Cc1ccccc1 (racemic) | 0% |  |  |
| CC(C)N(CCC(O)c1ccc2ccccc2c1)Cc1cc(F)cc(F)c1 (racemic) | 54% | Active |  |
| CC(C)N(CCC(O)c1ccc2ccccc2c1)Cc1ccc(C#N)cc1 (racemic) | 19% |  |  |
| CC(C)N(CCC(O)c1ccc2ccccc2c1)Cc1ccc(Cl)c(Cl)c1 (racemic) | 60% | inactive |  |
| CC(C)N(CCC(O)c1ccc2ccccc2c1)Cc1ccc(F)c(Cl)c1 (racemic) | 38% |  |  |
| CC(C)N(CCC(O)c1ccc2ccccc2c1)Cc1ccc(F)c(F)c1 (racemic) | 64% | inactive | inhibition [14]: 23% |
| CC(C)N(CCC(O)c1ccc2ccccc2c1)Cc1cccc(C#N)c1 (racemic) | 7% |  |  |
| CC(C)N(CCC(O)c1ccc2ccccc2c1)c1ccccc1 (racemic) | 68% | Active |  |

| Structure (SMILES) | inhibition [3] | inhibition [4] | other results |
| --- | --- | --- | --- |
| CC(C)N(CCC(O)c1cccc(Oc2ccccc2)c1)Cc1ccccc1 (racemic) | 30% | inactive |  |
| CC(C)N(CCC(O)c1cccc2ccccc12)Cc1ccccc1 (racemic) | 46% | inactive |  |
| CC(C)N(CCC(O)c1ccccc1)Cc1ccccc1 (racemic) | 10% | Active |  |
| CC(C)N(CCCC(O)c1ccc2ccccc2c1)Cc1ccccc1 (racemic) | 18% | Active |  |
| CC(C)N(Cc1ccccc1)CC(C)(C)C(O)c1ccc2ccccc2c1 (racemic) | 72% | inactive |  |
| CC(C)N(Cc1ccccc1)CC(O)c1ccc2ccccc2c1 (racemic) | 0% | Active |  |
| CCC(CC)(CN(Cc1ccc(Cl)c(Cl)c1)C(C)C)C(O)c1ccc2ccccc2c1 (racemic) | 59% | inactive |  |
| CCC(CC)(CN(Cc1ccc(F)c(F)c1)C(C)C)C(O)c1ccc2ccccc2c1 (racemic) | 69% | inactive |  |
| CCN(CCC(O)c1ccc2ccccc2c1)Cc1ccccc1 (racemic) | 15% |  |  |
| CN(CCC(O)c1ccc2ccccc2c1)Cc1ccccc1 (racemic) | 15% | inactive |  |
| COC(CCN(Cc1ccccc1)C(C)C)c1ccc2ccccc2c1 (racemic) | 51% | inactive |  |
| COc1cc(CN(CCC(O)c2ccc3ccccc3c2)C(C)C)cc(OC)c1 (racemic) | 17% | inactive |  |
| COc1ccc(CN(CCC(O)c2ccc3ccccc3c2)C(C)C)cc1 (racemic) | 55% | inactive |  |
| COc1ccc(N2CCN(CCC(O)c3ccc4ccccc4c3)CC2)cc1 (racemic) | 0% |  |  |
| Cc1ccc(C(O)CCN(Cc2ccccc2)C(C)C)cc1F (racemic) | 29% | Active |  |
| OC(CCN(Cc1ccccc1)C1CC1)c1ccc2ccccc2c1 (racemic) | 36% |  |  |
| OC(CCN(Cc1ccccc1)Cc1ccccc1)c1ccc2ccccc2c1 (racemic) | 32% |  |  |
| OC(CCN1CCN(Cc2ccccc2)CC1)c1ccc2ccccc2c1 (racemic) | 15% | inactive |  |
| OC(CCN1CCN(c2ccc(F)cc2)CC1)c1ccc2ccccc2c1 (racemic) | 61% | inactive |  |
| OC(CCN1CCN(c2cccc(C(F)(F)F)c2)CC1)c1ccc2ccccc2c1 (racemic) | 38% | inactive | inhibition [11]: 14% |
| OC(CCN1CCN(c2ccccc2)CC1)c1ccc2ccccc2c1 (racemic) | 0% | inactive |  |
